Measured values from ChEMBL document CHEMBL1125894, “Dual-action cephalosporins: cephalosporin 3'-quaternary ammonium quinolones” (1991).
In brackets after ≈: the same amount, converted by molar mass.

Key:
[1] = target: T1, Peptidoglycan D,D-transpeptidase MrdA (Escherichia coli K-12) (UniProt P0AD65); assay: Concentration required for 90% inhibition against 66 kDa penicillin-binding protein 2 binding using [14C]-Pen G as the radioligand.
T1 sequence (whole entry): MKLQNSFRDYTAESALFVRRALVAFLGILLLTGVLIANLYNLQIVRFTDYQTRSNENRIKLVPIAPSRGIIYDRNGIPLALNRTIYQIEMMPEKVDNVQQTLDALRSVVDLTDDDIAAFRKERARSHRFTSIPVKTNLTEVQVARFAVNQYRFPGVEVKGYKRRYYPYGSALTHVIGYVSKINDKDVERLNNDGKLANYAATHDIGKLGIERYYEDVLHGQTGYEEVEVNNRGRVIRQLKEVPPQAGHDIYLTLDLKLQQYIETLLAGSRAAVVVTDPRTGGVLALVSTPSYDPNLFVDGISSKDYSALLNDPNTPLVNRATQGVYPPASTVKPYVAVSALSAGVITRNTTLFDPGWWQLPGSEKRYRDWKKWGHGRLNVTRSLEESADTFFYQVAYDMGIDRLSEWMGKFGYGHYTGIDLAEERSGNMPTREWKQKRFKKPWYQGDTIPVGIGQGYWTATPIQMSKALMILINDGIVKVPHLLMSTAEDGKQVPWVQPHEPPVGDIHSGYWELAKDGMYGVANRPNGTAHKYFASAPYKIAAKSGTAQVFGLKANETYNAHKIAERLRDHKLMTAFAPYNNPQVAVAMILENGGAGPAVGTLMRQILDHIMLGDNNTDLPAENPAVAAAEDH
How it was run: (§1)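 Solubilized membranes from sonicated E. coli DC-0 were used. PBP binding was measured as inhibition of [14C]penicillin G binding to each PBP.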

Escherichia coli [2] = assay: In vitro antibacterial activity against Escherichia coli 257; assay type: functional
How it was run: (§2)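 Serial 2-fold dilutions in the NCCLS broth microdilution method for aerobic nonfastidious organisms, with an 18-h incubation. The value is reported as the minimum inhibitory concentration (MIC).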

Citrobacter freundii = assay: In vitro antibacterial activity against Citrobacter freundii BS 16; assay type: functional; how it was run: as §2
Klebsiella pneumoniae = assay: In vitro antibacterial activity against Klebsiella pneumoniae A; assay type: functional; how it was run: as §2
Escherichia coli [3] = assay: Antibacterial activity against Escherichia coli DC-O; assay type: functional; how it was run: as §2
Serratia marcescens [4] = assay: In vitro antibacterial activity against Serratia marcescens SM; assay type: functional; how it was run: as §2
[5] = target: T2, Penicillin-binding protein 1B (Escherichia coli K-12) (UniProt P02919); assay: Concentration required for 90% inhibition against 90 kDa penicillin-binding protein 1b binding using [14C]-Pen G as the radioligand.; how it was run: as §1
T2 sequence (whole entry): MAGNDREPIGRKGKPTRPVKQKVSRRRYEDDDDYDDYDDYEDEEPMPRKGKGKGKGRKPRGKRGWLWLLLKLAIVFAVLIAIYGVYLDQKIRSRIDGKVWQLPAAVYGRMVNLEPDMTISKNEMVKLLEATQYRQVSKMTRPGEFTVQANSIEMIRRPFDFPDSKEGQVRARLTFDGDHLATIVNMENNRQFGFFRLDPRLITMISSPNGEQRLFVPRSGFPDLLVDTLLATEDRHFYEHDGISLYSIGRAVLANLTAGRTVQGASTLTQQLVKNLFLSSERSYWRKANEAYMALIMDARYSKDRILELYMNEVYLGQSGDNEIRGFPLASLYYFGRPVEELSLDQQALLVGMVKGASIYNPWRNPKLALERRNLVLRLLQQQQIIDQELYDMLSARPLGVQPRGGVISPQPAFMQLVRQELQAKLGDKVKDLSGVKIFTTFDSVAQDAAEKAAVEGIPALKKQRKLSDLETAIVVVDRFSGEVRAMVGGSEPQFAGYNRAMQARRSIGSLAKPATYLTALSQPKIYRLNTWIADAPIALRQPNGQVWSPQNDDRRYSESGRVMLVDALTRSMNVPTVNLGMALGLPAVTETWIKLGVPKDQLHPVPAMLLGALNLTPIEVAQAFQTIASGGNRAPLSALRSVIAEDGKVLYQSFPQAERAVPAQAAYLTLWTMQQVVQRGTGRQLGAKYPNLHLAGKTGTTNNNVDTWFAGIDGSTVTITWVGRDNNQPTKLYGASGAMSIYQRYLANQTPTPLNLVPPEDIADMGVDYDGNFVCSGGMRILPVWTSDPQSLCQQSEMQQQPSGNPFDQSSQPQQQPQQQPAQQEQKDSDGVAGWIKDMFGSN

Pseudomonas aeruginosa [6] = assay: In vitro antibacterial activity against Pseudomonas aeruginosa 5712; assay type: functional; how it was run: as §2
[7] = target: T3, Penicillin-binding protein 1A (Escherichia coli K-12) (UniProt P02918); assay: Concentration required for 90% inhibition against 90 kDa penicillin-binding protein 1a binding using [14C]-Pen G as the radioligand.; how it was run: as §1
T3 sequence (whole entry): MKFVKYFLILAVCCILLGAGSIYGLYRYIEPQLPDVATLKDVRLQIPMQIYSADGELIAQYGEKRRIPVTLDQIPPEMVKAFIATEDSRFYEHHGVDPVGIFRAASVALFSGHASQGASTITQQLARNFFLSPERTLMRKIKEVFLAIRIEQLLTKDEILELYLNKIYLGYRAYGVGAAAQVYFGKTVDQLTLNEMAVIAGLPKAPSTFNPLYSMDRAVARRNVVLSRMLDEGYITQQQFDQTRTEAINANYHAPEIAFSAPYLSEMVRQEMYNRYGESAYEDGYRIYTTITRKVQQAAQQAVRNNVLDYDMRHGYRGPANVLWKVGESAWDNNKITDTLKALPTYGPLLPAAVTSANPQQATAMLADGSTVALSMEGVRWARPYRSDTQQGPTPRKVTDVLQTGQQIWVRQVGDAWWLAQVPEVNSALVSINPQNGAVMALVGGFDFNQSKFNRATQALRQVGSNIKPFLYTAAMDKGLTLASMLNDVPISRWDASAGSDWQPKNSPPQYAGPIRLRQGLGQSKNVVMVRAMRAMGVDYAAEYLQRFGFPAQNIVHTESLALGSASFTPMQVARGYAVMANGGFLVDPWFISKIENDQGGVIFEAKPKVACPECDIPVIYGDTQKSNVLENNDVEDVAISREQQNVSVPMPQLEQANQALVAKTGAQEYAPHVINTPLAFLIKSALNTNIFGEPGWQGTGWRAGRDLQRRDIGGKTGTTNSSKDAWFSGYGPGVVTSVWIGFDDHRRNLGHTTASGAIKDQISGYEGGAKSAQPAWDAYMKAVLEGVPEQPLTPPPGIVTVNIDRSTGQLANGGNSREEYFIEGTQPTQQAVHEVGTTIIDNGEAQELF

Streptococcus pneumoniae [8] = assay: In vitro antibacterial activity against Streptococcus pneumoniae 6301; assay type: functional
How it was run: (§3)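 Broth macrodilution with serial 2-fold dilutions in cation-supplemented Mueller-Hinton broth containing 10% goat serum. The value is reported as the MIC.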

Staphylococcus aureus [9] = assay: In vitro antibacterial activity against Staphylococcus aureus Smith(MS); assay type: functional
How it was run: (§4)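 Staphylococci were tested by the standard agar dilution procedure using serial 2-fold dilutions of agent. The value is reported as the MIC.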

Enterobacter cloacae [10] = assay: In vitro antibacterial activity against Enterobacter cloacae P99; assay type: functional; how it was run: as §2
Escherichia coli [11] = assay: Concentration required for 90% inhibition against 60 kDa penicillin-binding protein 3 binding using [14C]-Pen G as the radioligand.; how it was run: as §1
Staphylococcus aureus [12] = assay: In vitro antibacterial activity against Staphylococcus aureus 95(MR); assay type: functional; how it was run: as §4
Streptococcus pyogenes [13] = assay: In vitro antibacterial activity against Streptococcus pyogenes 4; assay type: functional; how it was run: as §3
Enterobacter cloacae [14] = assay: In vitro antibacterial activity against Enterobacter cloacae 5699; assay type: functional; how it was run: as §2
Pseudomonas aeruginosa [15] = assay: In vivo activity in murine against Pseudomonas aeruginosa 5712 infection after sc administration.; assay type: functional; conditions: Pseudomonas aeruginosa, sc; read-out: ED50
How it was run: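 Mouse protection test in CD1 Swiss albino mice (18–20 g) infected intraperitoneally with 0.5 mL of diluted P. aeruginosa suspension. Mice received 1.0 mL subcutaneously at the neck base within 5 min of infection and a second treatment 3 h after infection. Doses ranged from 0.05 to 250 mg/kg, with six mice per group. ED50 was calculated by the Reed–Muench method.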

Serratia marcescens [16] = assay: In vivo activity in murine against Serratia marcescens SM infection after sc administration.; assay type: functional
How it was run: (§5)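 Mouse protection test in CD1 Swiss albino mice (18–20 g). Mice were infected intraperitoneally with 0.5 mL of a diluted bacterial suspension, then treated within 5 min with one 1.0 mL subcutaneous dose at the dorsal base of the neck. Doses ranged from 0.05 to 250 mg/kg, with six mice per group. ED50 was calculated by the Reed–Muench method.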

Escherichia coli [17] = assay: In vivo activity in murine against Escherichia coli 257 infection after sc administration.; assay type: functional; conditions: Escherichia coli, sc; read-out: ED50; how it was run: as §5
Streptococcus pneumoniae [18] = assay: In vivo activity in murine against Streptococcus pneumoniae 6301 infection after sc administration.; assay type: functional; how it was run: as §5
Streptococcus pyogenes [19] = assay: In vivo activity in murine against Streptococcus pyogenes 4 infection after sc administration.; assay type: functional; how it was run: as §5

| Compound | Concentration [1] [µg/mL] | MIC (Escherichia coli [2]) [µg/mL] | MIC (Citrobacter freundii) [µg/mL] | MIC (Klebsiella pneumoniae) [µg/mL] | MIC (Escherichia coli [3]) [µg/mL] | MIC (Serratia marcescens [4]) [µg/mL] | Concentration [5] [µg/mL] | MIC (Pseudomonas aeruginosa [6]) [µg/mL] | Concentration [7] [µg/mL] | MIC (Streptococcus pneumoniae [8]) [µg/mL] | MIC (Staphylococcus aureus [9]) [µg/mL] | MIC (Enterobacter cloacae [10]) [µg/mL] | Concentration (Escherichia coli [11]) [µg/mL] | MIC (Staphylococcus aureus [12]) [µg/mL] | MIC (Streptococcus pyogenes [13]) [µg/mL] | MIC (Enterobacter cloacae [14]) [µg/mL] | also measured |
| --- | --- | --- | --- | --- | --- | --- | --- | --- | --- | --- | --- | --- | --- | --- | --- | --- | --- |
| CO/N=C(\C(=O)N[C@@H]1C(=O)N2C(C(=O)O)=C(COC(=O)c3cn(CCF)c4c(F)c(N5CCN(C)CC5)c(F)cc4c3=O)CS[C@H]12)c1csc(N)n1 | 100 | 0.063 (≈ 0.0824 µM) | 0.25 (≈ 0.327 µM) | 0.125 (≈ 0.163 µM) | 0.12 (≈ 0.157 µM) | 0.125 (≈ 0.163 µM) | 2 | 16 (≈ 20.9 µM) | 0.1 | < 0.008 | 1 (≈ 1.31 µM) | 0.125 (≈ 0.163 µM) | 0.1 | 1 (≈ 1.31 µM) | < 0.008 | 0.25 (≈ 0.327 µM) | – |
| CO/N=C(\C(=O)N[C@@H]1C(=O)N2C(C(=O)O)=C(COC(C)=O)CS[C@H]12)c1csc(N)n1 [CEFOTAXIME] | 100 | 0.031 (≈ 0.0681 µM) | 128 (≈ 281 µM) | 0.031 (≈ 0.0681 µM) | 0.06 (≈ 0.132 µM) | 0.25 (≈ 0.549 µM) | 0.5 | 64 (≈ 141 µM) | 0.1 | 0.016 (≈ 0.0351 µM) | 1 (≈ 2.2 µM) | 64 (≈ 141 µM) | 0.1 | 128 (≈ 281 µM) | < 0.008 | 0.125 (≈ 0.274 µM) | ED50 (Pseudomonas aeruginosa [15]): > 250 mg/kg; ED50 (Serratia marcescens [16]): > 50 mg/kg; ED50 (Escherichia coli [17]): 0.37 mg/kg; ED50 (Streptococcus pneumoniae [18]): 90 mg/kg; ED50 (Streptococcus pyogenes [19]): 7 mg/kg |
| C[N+]1(CC2=C(C(=O)[O-])N3C(=O)[C@@H](NC=O)[C@H]3SC2)CCN(c2c(F)cc3c(=O)c(C(=O)O)cn(CCF)c3c2F)CC1 | – | 2 (≈ 3.28 µM) | 16 (≈ 26.2 µM) | 2 (≈ 3.28 µM) | – | 8 (≈ 13.1 µM) | – | 128 (≈ 210 µM) | – | 16 (≈ 26.2 µM) | 4 (≈ 6.56 µM) | 0.5 (≈ 0.82 µM) | – | 1 (≈ 1.64 µM) | 8 (≈ 13.1 µM) | 4 (≈ 6.56 µM) | – |
| CCn1cc(C(=O)O)c(=O)c2cc(F)c(N3CC[N+](C)(CC4=C(C(=O)[O-])N5C(=O)[C@@H](NC(=O)/C(=N\OC)c6csc(N)n6)[C@H]5SC4)CC3)cc21 | – | 0.5 (≈ 0.686 µM) | 4 (≈ 5.49 µM) | 1 (≈ 1.37 µM) | – | 1 (≈ 1.37 µM) | – | 64 (≈ 87.8 µM) | – | 0.063 (≈ 0.0864 µM) | 2 (≈ 2.74 µM) | 1 (≈ 1.37 µM) | – | 4 (≈ 5.49 µM) | 0.125 (≈ 0.172 µM) | 1 (≈ 1.37 µM) | – |
| C[N+]1(CC2=C(C(=O)[O-])N3C(=O)[C@@H](NC(=O)COc4ccccc4)[C@H]3SC2)CCN(c2ccccc2)CC1 | – | 32 (≈ 61.2 µM) | > 128 | 32 (≈ 61.2 µM) | – | > 128 | – | > 128 | – | 0.125 (≈ 0.239 µM) | 0.063 (≈ 0.121 µM) | > 128 | – | 128 (≈ 245 µM) | 0.031 (≈ 0.0593 µM) | 64 (≈ 122 µM) | – |
| C[N+]1(CC2=C(C(=O)[O-])N3C(=O)[C@@H](NC(=O)COc4ccccc4)[C@H]3SC2)CCN(c2c(F)cc3c(=O)c(C(=O)O)cn(CCF)c3c2F)CC1 | > 100 | 0.5 (≈ 0.699 µM) | 2 (≈ 2.79 µM) | 0.5 (≈ 0.699 µM) | 8 (≈ 11.2 µM) | 2 (≈ 2.79 µM) | 100 | 32 (≈ 44.7 µM) | 10 | 0.25 (≈ 0.349 µM) | 0.5 (≈ 0.699 µM) | 0.5 (≈ 0.699 µM) | 2 | 1 (≈ 1.4 µM) | 0.063 (≈ 0.088 µM) | 0.5 (≈ 0.699 µM) | – |
